A number with no mark means an inactive call. Inconclusive results are not listed. Calls of active or inactive are those of the source.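 The calls were made as follows, unless noted: active = cell viability at or below a set limit in both duplicate runs, the limit being the all-compound median minus 4 SD (cut at about 23% in these data, passing the limit was not always enough); inconclusive = no clear call, values can overlap the other calls; inactive = the rest.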
How the values were obtained:
[1] = OD615 S. cerevisiae growth inhibition, permissive medium, pilot counter-assay, permissive growth control for S. cerevisiae lifespan shortening project (AID 705;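 active = growth inhibition above 25% in both replicates, a cutoff set 3 SD above the mean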); settings: OD615, 24 h, at 10 µM, stronger effect = higher value
Method in brief: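 System – S. cerevisiae with engineered DeaD lifespan system · Buffer or medium – SC raffinose/galactose permissive medium · Schedule – cells pre-grown 4 h, then 24 h compound exposure, 30 °C humidified · Technique – culture turbidity as optical density at 615 nm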

[2] = Restrictive medium S. cerevisiae growth inhibition, OD615, pilot screen of yeast lifespan reduction project, restrictive growth control (AID 706;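 active = growth inhibition above a set limit, 3 SD over mean compound inhibition, in both replicates, cut at about 43% in these data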;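 also: modified DeaD lifespan yeast strain shifted to restrictive glucose medium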); settings: OD615, 48 h, at 10 µM, stronger effect = higher value
Method in brief: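 Material: engineered S. cerevisiae DeaD strain / Medium: glucose-based CSMM-D restrictive medium / Compound: single dose of 10 µM compound final, 0.25% DMSO / Timing: 4 h pre-incubation, 48 h exposure at 30 °C / Technique: OD615 absorbance reading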

[3] = viability gain of MRP-1-high H69AR cells under doxorubicin, pilot screen, MRP-1 activator project, CellTiter-Glo, duplicate (AID 807;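 active = viability increase at or above a cutoff of the median across tested compounds plus 3 SD, cut at about 8.5% in these data, passing the limit was not always enough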;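 also: compound pretreatment 18-22 h then 72 h combined with doxorubicin; 0% = doxorubicin alone and 100% = vehicle without doxorubicin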); settings: H69AR viability with doxorubicin, CellTiter-Glo luminescence; at 10 µM; stronger effect = higher value
[4] = growth suppression of beta-catenin knockout HCT116, pilot screen, human colon tumor cells (AID 823); settings: CellTiter-Glo, 60 h, at 10 µM, stronger effect = lower value;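 also: 0% = wells killed by 20 µM Hyamine and 100% = untreated DMSO cell wells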
[5] = growth suppression of PTEN-deleted HCT116, pilot screen, cell-based, HCT116 clonal line, CellTiter-Glo (AID 824;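 active = viability at or below 27.92% in each of two runs, the all-compound median minus 4 SD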;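 also: 0% = 20 µM Hyamine control and 100% = vehicle cell control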); settings: 60 h, at 10 µM, stronger effect = lower value
[6] = inhibitors of the yeast RAM network, pilot screen, dse1pr::URA3 reporter, 5-FOA selection (AID 869;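 active = inhibition over a set limit, the all-compound mean plus 3 SD, in both replicate runs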;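 also: 0% = DMSO wells with no growth and 100% = 10 µM 1-NA-PP1 with full growth; RAM network block rescues cells from 5-FOA so hits raise OD615 growth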); settings: S. cerevisiae dse1pr::URA3 5-FOA growth, OD615, 2 d; at 10 µM; stronger effect = higher value; strain carries analog-sensitive mutant Cbk1 kinase
[7] = RAM signaling pathway blockade in yeast – S. cerevisiae, Pdr1DBD-CYC8 efflux-inhibited sensitized strain, primary screen (AID 1298;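 active = RAM network inhibition above 8.4% in each of two replicates, 3 SD over the compound average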;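 also: 0% = DMSO untreated cells without growth and 100% = 10 µM 1-NA-PP1 full growth; higher means more yeast growth rescued from 5-FOA killing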); settings: S. cerevisiae cbk1-as DSE1-URA3 strain, 5-FOA growth OD615, 2 d; at 50 µM; stronger effect = higher value

Row | Compound | growth inhibition [1] | growth inhibition [2] | viability increase [3] | viability [4] | viability [5] | inhibition [6] | RAM network inhibition [7]
1 | O=C(c1ccc(Cn2c(=O)[nH]c3ccccc3c2=O)cc1)N1CCN(c2ccccn2)CC1 | -11.8% | -8.79% | -2.12% | 93.1% | 78.6% | 0.23% | 8.38%
2 | COc1ccc(OC)c(NC(=O)COC(=O)c2ccc(S(=O)(=O)N3CCOCC3)cc2)c1 | -3.99% | 1.01% | -1.17% | 94.5% | 91.9% | 2.73% | 5.32%
3 | COc1ccc(OC)c(C2CC(=O)N3CN(c4ccccc4F)CSC3=C2C#N)c1 (stereo unspecified) | 8.3% | 14.5% | -1.77% | 98.3% | 101% | 1.03% | 8.39%
4 | COc1ccc(Nc2nnc(Cc3ccc(Cl)cc3)c(=O)[nH]2)c(OC)c1 | -11.1% | -13% | 1.86% | 100% | 95.7% | 1.89% | 2.35%
5 | COc1ccc(CC2CCOC2=O)cc1 (stereo unspecified) | -10.7% | -8.8% | 0.08% | 98% | 93.9% | 1.93% | -0.09%
6 | CNC(=O)c1cc2cc(OC)ccc2n1CCN(C)C | -8.87% | -16.4% | -3.65% | 92% | 87.2% | 2.31% | 6.18%
7 | Cc1ccc(-n2nnc3c(=O)n(Cc4cccc(C)c4)cnc32)cc1 | -5.14% | -6.1% | 1.15% | 99.9% | 93.7% | 2.65% | 1.34%
8 | Cc1sc2ncnc(NCc3ccco3)c2c1C | 4.72% | 6.04% | -6.03% | 55.6% | 62.3% | 1.61% | 6.13%
9 | CCCC(=O)Nc1nc2ccc(OC)cc2s1 | -15.5% | -17.6% | 1.29% | 93.8% | 80.7% | 0.5% | 2.32%
10 | CCOc1ccccc1NC(=O)C1CCN(S(=O)(=O)c2ccc(OC)c(OC)c2)CC1 | -4.97% | -2.79% | -2.46% | 95% | 98.1% | 0.085% | 0.83%
11 | COc1ccc(-c2cn3c(C)c(C(=O)N4CCCc5ccccc54)sc3n2)cc1 | 0.505% | 24.2% | -3.31% | 64.9% | 65.6% | 0.565% | 3.08%
12 | O=C(O)CCc1ccc(-c2cccs2)n1-c1ccc(C(=O)O)cc1 | -3.21% | 3.42% | -0.51% | 98.7% | 93.5% | 2.39% | -0.68%
13 | Cc1[nH]c(=O)[nH]c(=O)c1S(=O)(=O)N1CCCC(C(=O)N2CCC(Cc3ccccc3)CC2)C1 (stereo unspecified) | -7.81% | -8.27% | 0.94% | 100% | 101% | 0.385% | 3.66%
14 | Cc1noc(NS(=O)(=O)c2ccc(NC(=O)CSc3nc4c(cc3C#N)CCCC4)cc2)c1C | 2.36% | 3.98% | 0.62% | 109% | 101% | 2.52% | 2.9%
15 | COc1ccc(-c2nc(C#N)c(NC(C)C)o2)cc1 | -4.08% | -2.25% | -0.02% | 90.4% | 93.8% | 2.67% | 3.99%
16 | O=C(O)c1ccccc1C(=O)c1cccs1 | -14.9% | -17.1% | -0.3% | 101% | 92.5% | 0.54% | 1.05%
17 | CCOC(=O)c1c(C)oc2cc(Br)c(OC(=O)N3CCOCC3)cc12 | -10.9% | -3.17% | -0.62% | 88% | 88.8% | 0.13% | 1.4%
18 | Cc1cc(C)n(-c2ncnc3sc4c(c23)CC(C)CC4)n1 (stereo unspecified) | -1.99% | 6.4% | -0.82% | 89.7% | 90.7% | 1.6% | 0.87%
19 | COc1cccc(NC2=CC(=O)CC(C)(C)C2)c1 | 4.23% | 0.02% | -0.06% | 95% | 99.2% | 0.5% | 1.95%
20 | Cc1cc(Nc2ccc3c(c2)OCCO3)n2nc(C)nc2n1 | -5.2% | 11.4% | -2.09% | 106% | 102% | 2.84% | 1.45%
21 | CC1CCc2nn(CC(=O)Nc3c(F)cc(F)cc3Br)cc2C1 (stereo unspecified) | -5.22% | -6.17% | 2.17% | 102% | 90.3% | 1.84% | 1.57%
22 | CCCN1C(=O)c2cc(C(=O)Nc3ccccc3CC)ccc2C1O (stereo unspecified) | -6.36% | -1.31% | -0.05% | 101% | 108% | 0.77% | 3.59%
23 | COC(=O)CN(n1cnnc1)S(=O)(=O)c1ccccc1 | -9.75% | -4.21% | -0.13% | 99% | 96.9% | 1.23% | -0.62%
24 | CC1=C(C(=O)N(C)C)C(c2cccc(Cl)c2)NC(=O)N1 (stereo unspecified) | -2.44% | -14.6% | 0.18% | 99.1% | 94.9% | 2.12% | 2.17%

Row | Compound | growth inhibition [1] | growth inhibition [2] | viability increase [3] | viability [4] | viability [5] | inhibition [6] | RAM network inhibition [7]
25 | COc1ccc(NC(=O)C2CCN(C(=O)c3ccccc3)CC2)c(OC)c1 | 9.86% | -0.9% | -2.96% | 95.8% | 94.8% | 2.57% | 3.44%
26 | CS(=O)(=O)c1ccc2nc(NC(=O)c3ccco3)sc2c1 | -16% | -4.42% | -7.64% | 84.9% | 81.9% | 3.1% | 4.15%
27 | CCCC(C(=O)N1CCOCC1)N1C(=O)C2C3C=CC(C3)C2C1=O (stereo unspecified) | -8.63% | 3.61% | 0.84% | 99% | 99% | 0.215% | -0.83%
28 | Cc1cc(-c2ccco2)n(CC(=O)NCCN(C)C)n1 | -3.33% | 1.02% | -0.48% | 98.8% | 94.5% | 2.31% | 0.37%
29 | O=C(c1ccc2snnc2c1)N1CCCC1 | -11.3% | -4.86% | -0.66% | 99.7% | 94.2% | 1.14% | 4.99%
30 | O=C(NC1CCCCCCC1)c1ccc(CNc2c(N3CCOCC3)c(=O)c2=O)cc1 | 1.56% | 8.42% | 0.25% | 100% | 95.6% | 0.71% | 0.92%
31 | COc1cccc(N2CCN(C(=O)C3CCCN(S(=O)(=O)c4cnc[nH]4)C3)CC2)c1 (stereo unspecified) | 11.1% | 8.66% | 0.99% | 97% | 93% | -0.27% | -0.88%
32 | Cc1cccn2c(=O)c3cc(C(=O)NC4CCS(=O)(=O)C4)sc3nc12 (stereo unspecified) | -6% | 1.39% | -2.99% | 101% | 97.2% | 2.06% | 0.09%
33 | COc1ccc(NS(=O)(=O)c2ccc(OC)c(OC)c2)cc1OC | -7.13% | 4.59% | 0.52% | 92% | 90.7% | 0.335% | 0%
34 | CC(=O)c1c(N2CCN(c3ccccc3)CC2)nc(=S)n(-c2ccccc2)c1C | 3.6% | 15.2% | -3.16% | 92.9% | 99.9% | 0.91% | 6.47%
35 | CC(CCc1ccccc1)NC(=O)CSc1nccc(=O)[nH]1 (stereo unspecified) | -20.5% | -6.91% | -0.56% | 94.2% | 94.5% | 1.06% | 2.7%
36 | COc1ccc(OCC(=O)N(C)Cc2ccccc2)cc1 | -3.42% | 1.48% | -2.43% | 96% | 91.7% | 0.72% | 0.61%
37 | Cc1ccc(Cn2c(Sc3nnc(C)s3)nc3c2c(=O)[nH]c(=O)n3C)cc1 | -1.77% | -4.4% | -2.58% | 85.8% | 78.6% | 2.5% | 1.84%
38 | O=C1CCCCCN1Cc1nnc(SCc2nc3ccccc3s2)n1-c1ccccn1 | -3.83% | 19.8% | -3.45% | 91.7% | 95% | 1.07% | 2.7%
39 | O=C(c1ccc2nc(N3CCCCC3)sc2c1)N1CCN(Cc2ccc3c(c2)OCO3)CC1 | 2.12% | 1.62% | 1.03% | 54.2% | 60.2% | 0.76% | 1.12%
40 | COc1ccc(C2C(C(N)=O)=C(C)Nc3nc(-c4ccccc4)nn32)cc1OC (stereo unspecified) | -4.7% | -8.15% | -1.13% | 95.3% | 95.2% | 0.78% | -0.68%
41 | COc1ccccc1NC(=O)CSc1nc2sc(C)c(C)c2c(=O)n1Cc1ccco1 | 9.68% | 9.95% | -3.07% | 91% | 92% | 2.17% | 3.57%
42 | N=c1n(CCO)c2ccccc2n1CCOc1ccc(Cl)cc1Cl | -0.15% | 4.96% | -8.35% | 1.5% (active) | 1.54% (active) | 1% | 0.72%
43 | Cc1ccccc1-n1c(SC/C(O)=C(\C#N)c2nc3ccccc3[nH]2)nnc1-c1ccncc1 | 2.37% | 19.1% | -3.4% | 93.5% | 81.7% | 2.92% | 2.28%
44 | Cc1cccc(OCC2=N/C(=C\N(C)C)C(=O)O2)c1 | -21.7% | -9.04% | -0.64% | 97.2% | 91.3% | 1.48% | 2.9%
45 | CC(NC(=O)C1CCCN(S(=O)(=O)c2cnc[nH]2)C1)c1ccccc1 (stereo unspecified) | 2.1% | 2.4% | -0.99% | 98.3% | 97.4% | -0.19% | -0.35%
46 | CCOC(=O)c1ccc2c(c1)NC(=O)C(N1CCN(c3ccc(OC)cc3)CC1)S2 (stereo unspecified) | 0.455% | -5.2% | -7.1% | 74.6% | 51.8% | 4.31% | 6.45%
47 | Cc1cc(O)c(C=Nc2cccc(Cl)c2)c(=O)o1 | 4.66% | 4.37% | -3.17% | 102% | 94.1% | 3.11% | -0.93%
48 | CCC(=O)N1C(C(=O)N2CCCC2)CSC1c1ccc(OC)cc1 (stereo unspecified) | -12.1% | -12.3% | -3.3% | 96% | 97.5% | -0.035% | 0.53%
